Assay results: ChEMBL document CHEMBL1137371, “Pyrazolidine-3,5-diones and 5-hydroxy-1H-pyrazol-3(2H)-ones, inhibitors of UDP-N-acetylenolpyruvyl glucosamine reductase” (J Med Chem, 2006)
≈ marks a conversion by molar mass, not a printed value. Calls of active or inactive are those of the source. The calls are words filed in the database; no cut-off is given here.

Columns and labels:
Candida albicans = experiment: Antibacterial activity against Candida albicans by micro-broth dilution method; assay type: functional, organism-based
Outline: (§1)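 Broth microdilution in Mueller-Hinton II medium per NCCLS recommendations. Inoculum 5 × 10⁵ cfu/mL, compound range 0.06-128 µg/mL. MIC read after 18 h at 35 °C in ambient air.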

[1] = target: T1, UDP-N-acetylenolpyruvoylglucosamine reductase (Escherichia coli K-12, UniProt P08373); experiment: Inhibition of MurB activity
T1 sequence (P08373 whole entry): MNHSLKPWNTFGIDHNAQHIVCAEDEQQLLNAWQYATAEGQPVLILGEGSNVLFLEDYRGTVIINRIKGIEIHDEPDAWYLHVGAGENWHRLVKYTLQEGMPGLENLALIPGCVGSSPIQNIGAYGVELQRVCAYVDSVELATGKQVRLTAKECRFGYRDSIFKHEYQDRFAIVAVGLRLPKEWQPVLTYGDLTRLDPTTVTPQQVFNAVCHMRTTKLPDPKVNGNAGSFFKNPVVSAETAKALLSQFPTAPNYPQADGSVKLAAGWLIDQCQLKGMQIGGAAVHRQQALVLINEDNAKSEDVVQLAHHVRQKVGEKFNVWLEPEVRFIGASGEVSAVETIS
Outline: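 Recombinant E. coli MurB was expressed in BL21(λDE3) and purified. Enzyme (20 nM) was preincubated 20 min with inhibitor at 1.6, 3.2, 6.4, 12.8, 25 and 50 µM. Reaction in 50 mM Tris-HCl pH 8.0 with 10 mM KCl, 50 µM enolpyruvyl UDP-GlcNAc and 100 µM NADPH. NADPH oxidation followed as A340 decrease over 5 min. IC50 from sigmoid Hill fit, mean of three runs.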

Escherichia coli = experiment: Antibacterial activity against Escherichia coli GC 4560 (imp) by micro-broth dilution method; assay type: functional; outline: as §1
Streptococcus pneumoniae [2] = experiment: Antibacterial activity against penicillin resistant Streptococcus pneumoniae GC 1894 by microbroth dilution method; assay type: functional
Streptococcus pneumoniae [3] = experiment: Antibacterial activity against Streptococcus pneumoniae in presence of 4% bovine serum albumin; assay type: functional
Enterococcus faecalis = experiment: Antibacterial activity against vancomycin resistant Enterococcus faecalis GC 2242 by microbroth dilution method; assay type: functional
Staphylococcus aureus = experiment: Antibacterial activity against methicillin resistant Staphylococcus aureus GC 1131 by micro-broth dilution method; assay type: functional
[4] = test system: Staphylococcus epidermidis; experiment: Inhibition of soluble peptidoglycan biosynthesis in Staphylococcus epidermidis; assay type: functional, organism-based
Outline: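 S. epidermidis was grown in BHI to OD600 0.6, washed and concentrated tenfold in cell-wall-enriched medium. Cells incubated with 50 µg/mL chloramphenicol, 100 µg/mL penicillin G, [¹⁴C]-GlcNAc (2.9 µM/40 nCi) and compound at 0-25 µg/mL, 1 h, 37 °C, shaking. Supernatant precipitated with 5% TCA/0.4% BSA, 30 min at 4 °C, then filtered and scintillation counted.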

[5] = Escherichia coli, GC 4560, read-out: MIC
[6] = Streptococcus pneumoniae, GC 1894, read-out: MIC
[7] = Enterococcus faecalis, GC 2242, read-out: MIC
[8] = Staphylococcus aureus, GC 1131, read-out: MIC

| SMILES | Activity (Candida albicans) | IC50 [1] [µM] | MIC (Escherichia coli; [5]) [µg/mL] | MIC (Streptococcus pneumoniae [2]; [6]) [µg/mL] | MIC (Streptococcus pneumoniae [3]) [µg/mL] | MIC (Enterococcus faecalis; [7]) [µg/mL] | MIC (Staphylococcus aureus; [8]) [µg/mL] | MIC (Escherichia coli) [µg/mL] | IC50 [4] [µM] | MIC (Streptococcus pneumoniae [2]) [µg/mL] | MIC (Enterococcus faecalis) [µg/mL] | MIC (Staphylococcus aureus) [µg/mL] |
| --- | --- | --- | --- | --- | --- | --- | --- | --- | --- | --- | --- | --- |
| O=C(Nc1ccc(Cl)c(Cl)c1)c1c(O)n(-c2ccc(Cl)c(Cl)c2)n(-c2ccc(Cl)c(Cl)c2)c1=O | inactive | 4.8 | > 128 | 0.5 (≈ 0.865 µM) | > 128 | 0.5 (≈ 0.865 µM) | 64 (≈ 111 µM) |  |  |  |  |  |
| O=C(Nc1ccc(Br)cc1)c1c(O)n(-c2ccccc2)n(-c2ccccc2)c1=O | inactive | 42 | > 128 | 1 (≈ 2.22 µM) | > 128 | 1 (≈ 2.22 µM) | 16 (≈ 35.5 µM) |  |  |  |  |  |
| O=C(Nc1ccc(C(F)(F)F)cc1)c1c(O)n(-c2ccc(Cl)cc2)n(-c2ccc(Cl)cc2)c1=O | inactive | 5.9 |  |  |  |  |  | 16 (≈ 31.5 µM) | 8.3 |  |  |  |
| COc1ccc(C(=O)c2c(O)n(-c3ccc(Cl)cc3)n(-c3ccc(Cl)cc3)c2=O)cc1 | inactive | 10 |  |  | > 128 |  | 11.3 (≈ 24.8 µM) | 23 (≈ 50.5 µM) |  | 2.8 (≈ 6.15 µM) | 5.7 (≈ 12.5 µM) |  |
| O=C(Nc1ccc(Cl)cc1)c1c(O)n(-c2ccc(Cl)cc2)n(-c2ccc(Cl)cc2)c1=O | inactive | 13.7 |  |  |  |  |  | 2 (≈ 4.21 µM) | 42.2 |  |  |  |
| O=C(Nc1ccc(Cl)cc1)c1c(O)n(-c2cccc(Cl)c2)n(-c2cccc(Cl)c2)c1=O | inactive | 8.6 | > 128 | < 0.12 | > 128 | 0.25 (≈ 0.527 µM) | 0.5 (≈ 1.05 µM) |  | 3 |  |  |  |
| O=C(Nc1ccccc1)c1c(O)n(-c2ccccc2)n(-c2ccccc2)c1=O | inactive | 54 | > 128 | 16 (≈ 43.1 µM) | > 128 | 8 (≈ 21.5 µM) | 64 (≈ 172 µM) |  |  |  |  |  |
| COc1ccc(CC(=O)c2c(O)n(-c3ccc(Cl)cc3)n(-c3ccc(Cl)cc3)c2=O)cc1 | inactive | 40 | > 94 | 0.73 (≈ 1.56 µM) | > 128 | 1.4 (≈ 2.98 µM) | 11.7 (≈ 24.9 µM) |  |  |  |  |  |
| O=C1CC(=O)N(c2ccc(F)cc2)N1c1ccc(F)cc1 |  | > 87 | 64 (≈ 222 µM) | 64 (≈ 222 µM) |  | 128 (≈ 444 µM) | 128 (≈ 444 µM) |  |  |  |  |  |
| O=C1CC(=O)N(c2ccccc2)N1c1ccccc1 |  | > 100 |  |  |  |  |  |  |  |  |  |  |
| O=C(c1ccc(Cl)cc1)c1c(O)n(-c2ccc(Cl)cc2)n(-c2ccc(Cl)cc2)c1=O | inactive | 11 |  |  | > 128 |  |  | 23 (≈ 50 µM) |  | 0.72 (≈ 1.57 µM) | 1.4 (≈ 3.05 µM) | 5.7 (≈ 12.4 µM) |
| Cc1ccc(NC(=O)c2c(O)n(-c3ccc(Cl)c(Cl)c3)n(-c3ccc(Cl)c(Cl)c3)c2=O)cc1 | inactive | 4.8 | > 128 | < 0.12 | > 128 | 0.25 (≈ 0.478 µM) | 16 (≈ 30.6 µM) |  | 4 |  |  |  |
| O=C1CC(=O)N(c2cccc(Cl)c2)N1c1cccc(Cl)c1 |  | 68.5 | 200 (≈ 623 µM) | 8 (≈ 24.9 µM) |  | 16 (≈ 49.8 µM) | 16 (≈ 49.8 µM) |  | 56 |  |  |  |
| O=C1C(=C(O)c2ccc(Cl)c(Cl)c2)C(=O)N(c2ccc(Cl)cc2)N1c1ccc(Cl)cc1 | inactive | 13 | 49 (≈ 99.2 µM) | 0.39 (≈ 0.789 µM) | > 128 | 0.77 (≈ 1.56 µM) | 6.2 (≈ 12.5 µM) |  |  |  |  |  |
| O=C(c1cccs1)c1c(O)n(-c2ccc(Cl)cc2)n(-c2ccc(Cl)cc2)c1=O | inactive | 5.8 | 21.6 (≈ 50.1 µM) | 0.67 (≈ 1.55 µM) | > 128 | 1.3 (≈ 3.01 µM) | 5.4 (≈ 12.5 µM) |  | 1 |  |  |  |
| O=C1CC(=O)N(c2ccc(Cl)c(Cl)c2)N1c1ccc(Cl)c(Cl)c1 |  | 25.1 | 32 (≈ 82 µM) | 4 (≈ 10.3 µM) |  | 8 (≈ 20.5 µM) | 8 (≈ 20.5 µM) |  | 41 |  |  |  |
| O=C(Nc1ccc(Cl)cc1)c1c(O)n(-c2ccccc2)n(-c2ccccc2)c1=O | inactive | 54 | > 128 | 0.5 (≈ 1.23 µM) | > 128 | 1 (≈ 2.46 µM) | 32 (≈ 78.8 µM) |  |  |  |  |  |
| O=C(Nc1ccc(C(F)(F)F)cc1)c1c(O)n(-c2cccc(Cl)c2)n(-c2cccc(Cl)c2)c1=O | inactive | 8.7 | 64 (≈ 126 µM) | < 0.12 | > 128 | < 0.12 | 0.5 (≈ 0.984 µM) |  | 2.2 |  |  |  |
| O=C1CC(=O)N(c2ccc(Cl)cc2)N1c1ccc(Cl)cc1 |  | 71.6 | 16 (≈ 49.8 µM) | 8 (≈ 24.9 µM) |  | 8 (≈ 24.9 µM) | 8 (≈ 24.9 µM) |  |  |  |  |  |
| O=C(c1ccc(C(F)(F)F)cc1)c1c(O)n(-c2ccc(Cl)cc2)n(-c2ccc(Cl)cc2)c1=O | inactive | 15 | 16 (≈ 32.4 µM) |  | > 128 |  | 8 (≈ 16.2 µM) |  |  | 0.5 (≈ 1.01 µM) | 2 (≈ 4.05 µM) |  |
| O=C(c1ccc(OC(F)(F)F)cc1)c1c(O)n(-c2ccc(Cl)cc2)n(-c2ccc(Cl)cc2)c1=O | inactive | 5.4 | 25.4 (≈ 49.9 µM) | 0.79 (≈ 1.55 µM) | > 128 | 0.79 (≈ 1.55 µM) | 12.7 (≈ 24.9 µM) |  | 2 |  |  |  |
| COc1ccc(NC(=O)c2c(O)n(-c3ccc(Cl)cc3)n(-c3ccc(Cl)cc3)c2=O)cc1 | inactive | 16 |  |  |  |  |  | >128 |  |  |  |  |
| O=C(c1ccc(-c2ccccc2)cc1)c1c(O)n(-c2ccc(Cl)cc2)n(-c2ccc(Cl)cc2)c1=O | inactive | 6.1 | > 100 | 0.3 (≈ 0.598 µM) | > 128 | 0.39 (≈ 0.778 µM) | 3.1 (≈ 6.18 µM) |  | 4.9 |  |  |  |
| CCCCOc1ccc(C(=O)c2c(O)n(-c3ccc(Cl)cc3)n(-c3ccc(Cl)cc3)c2=O)cc1 | inactive | 4.5 | > 100 | 0.39 (≈ 0.784 µM) | > 128 | 0.39 (≈ 0.784 µM) | 1.6 (≈ 3.22 µM) |  | 7.3 |  |  |  |
